Data as given in ChEMBL document CHEMBL4715925, “Sulfamoylbenzamide-based Capsid Assembly Modulators for Selective Inhibition of Hepatitis B Viral Replication” (ACS Med Chem Lett, 2021).
Each block holds one molecule with its values, some of them ahead of it.

How the values were obtained:
[1] = Cytotoxicity against human HepG2 2.2.15 cells assessed as reduction in cell viability incubated for 5 days by MTT assay; assay type: cell-based; conditions: time 5 day
Outline: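 HepG2.2.15 cells were incubated with compound, then cell viability was measured. Mean ± SD of three independent experiments.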

Hepatitis B virus = experiment: Antiviral activity against Hepatitis B genotype D virus infected in HepG2 2.2.15 cells assessed as inhibition of viral DNA incubated for 5 days by qPCR analysis; assay type: functional, cell-based; conditions: HepG2 2.2.15, 120 h
Outline: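 HepG2.2.15 cells were incubated with compound for 5 days. HBV DNA was then purified from the culture supernatant and quantified by real-time PCR.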

[2] = Half life in Sprague-Dawley rat at 5 mg/kg, po by LC-MS/MS analysis; assay type: ADME, organism-based; conditions: in vivo
Outline: (§1)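 Male SD rats, 5 mg/kg given i.v. or p.o.; plasma concentration–time courses followed. Parameters: Tmax, Cmax, terminal T1/2, AUClast, AUC to infinity, total plasma clearance, Vss, oral bioavailability (Ft). Values are mean ± SD of at least three independent experiments.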

[3] = Tmax in Sprague-Dawley rat at 5 mg/kg, po by LC-MS/MS analysis; assay type: ADME, organism-based; conditions: in vivo; outline: as §1
[4] = target: Voltage-gated inwardly rectifying potassium channel KCNH2 (Homo sapiens, UniProt Q12809); experiment: Inhibition of human ERG by fluorescence polarization assay
[5] = Cmax in Sprague-Dawley rat at 5 mg/kg, po by LC-MS/MS analysis; assay type: ADME, organism-based; set-up: route oral, dose 5 mg/kg; conditions: in vivo; outline: as §1
[6] = Stability in human plasma assessed as compound remaining at 5 uM incubated for 4 hrs by LC-MS/MS analysis; assay type: ADME, cell-free; conditions: read-out: Stabilty
Outline: (§2)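 Incubated in rat or human plasma at 37 °C for 4 h; result is % compound remaining. n = 3, mean ± SD.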

[7] = Metabolic stability in human liver microsomes assessed as half life at 1 uM incubated for 30 mins by LC-MS/MS analysis; assay type: ADME, Microsome
Outline: (§3)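 Phase-I stability in rat or human liver microsomes, given as % remaining after 30 min, with half-life also derived. n = 3, mean ± SD.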

[8] = Oral bioavailability in Sprague-Dawley rat at 5 mg/kg by LC-MS/MS analysis; assay type: ADME, organism-based; conditions: in vivo; outline: as §1
Cytochrome P450 2C19 = Cytochrome P450 2C19 (Homo sapiens, UniProt P33261); experiment: Inhibition of human liver microsome CYP2C19 using S-mephenytoin as substrate incubated for 20 mins by LC-MS/MS with HPLC analysis; assay type: ADME, microsomes
Outline: (§4)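 Cocktail-substrate assay in human liver microsomes; IC50 reported for CYP1A2, 2C9, 2C19, 2D6 and 3A4. n = 3, mean ± SD.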

[9] = AUC (0 to infinity) in Sprague-Dawley rat at 5 mg/kg, iv by LC-MS/MS analysis; assay type: ADME, organism-based; set-up: time infinity, route intravenous, dose 5 mg/kg; conditions: in vivo; outline: as §1
[10] = Metabolic stability in rat liver microsomes assessed as compound remaining at 1 uM incubated for 30 mins by LC-MS/MS analysis; assay type: ADME, Microsome; conditions: read-out: Stabilty; outline: as §3
[11] = Metabolic stability in human liver microsomes assessed as compound remaining at 1 uM incubated for 30 mins by LC-MS/MS analysis; assay type: ADME, Microsome; conditions: read-out: Stabilty; outline: as §3
Cytochrome P450 2C9 = Cytochrome P450 2C9 (Homo sapiens, UniProt P11712); experiment: Inhibition of human liver microsome CYP2C9 using tolbutamide as substrate incubated for 20 mins by LC-MS/MS with HPLC analysis; assay type: ADME, microsomes; outline: as §4
Cytochrome P450 3A4 = Cytochrome P450 3A4 (Homo sapiens, UniProt P08684); experiment: Inhibition of human liver microsome CYP3A4 using […] as substrate incubated for 20 mins by LC-MS/MS with HPLC analysis; assay type: ADME, microsomes; outline: as §4
Cytochrome P450 1A2 = target: T1, Cytochrome P450 1A2 (Homo sapiens, UniProt P05177); experiment: Inhibition of human liver microsome CYP1A2 using phenacetin as substrate incubated for 20 mins by LC-MS/MS with HPLC analysis; assay type: ADME, microsomes; outline: as §4
T1 sequence (P05177 whole entry): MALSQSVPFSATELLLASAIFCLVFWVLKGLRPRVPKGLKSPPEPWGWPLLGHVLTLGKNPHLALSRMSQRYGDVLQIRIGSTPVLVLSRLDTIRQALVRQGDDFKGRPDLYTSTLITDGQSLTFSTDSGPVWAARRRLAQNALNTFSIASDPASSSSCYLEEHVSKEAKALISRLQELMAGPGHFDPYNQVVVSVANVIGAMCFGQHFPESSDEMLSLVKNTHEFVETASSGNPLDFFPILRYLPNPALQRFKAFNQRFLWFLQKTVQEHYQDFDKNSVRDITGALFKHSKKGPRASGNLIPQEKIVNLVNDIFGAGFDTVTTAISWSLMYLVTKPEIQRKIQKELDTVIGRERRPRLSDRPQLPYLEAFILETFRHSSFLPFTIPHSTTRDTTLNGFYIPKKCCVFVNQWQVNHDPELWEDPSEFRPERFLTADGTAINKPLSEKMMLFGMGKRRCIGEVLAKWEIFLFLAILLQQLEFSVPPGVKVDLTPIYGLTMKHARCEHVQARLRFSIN

Cytochrome P450 2D6 = Cytochrome P450 2D6 (Homo sapiens, UniProt P10635); experiment: Inhibition of human liver microsome CYP2D6 using dextromethorphan as substrate incubated for 20 mins by LC-MS/MS with HPLC analysis; assay type: ADME, microsomes; outline: as §4
[12] = Stability in rat plasma assessed as compound remaining at 5 uM incubated for 4 hrs by LC-MS/MS analysis; assay type: ADME, cell-free; conditions: read-out: Stabilty; outline: as §2
[13] = Protein binding in rat plasma at 5 uM incubated for 4 hrs by LC-MS/MS analysis; assay type: ADME, cell-free; conditions: read-out: PPB (converted)
[14] = Protein binding in human plasma at 5 uM incubated for 4 hrs by LC-MS/MS analysis; assay type: ADME, cell-free; conditions: read-out: PPB (converted)
[15] = AUClast in Sprague-Dawley rat at 5 mg/kg, po by LC-MS/MS analysis; assay type: ADME, organism-based; set-up: time 0 - last, route oral, dose 5 mg/kg; conditions: in vivo; outline: as §1
[16] = Clearance in Sprague-Dawley rat at 5 mg/kg, iv by LC-MS/MS analysis; assay type: ADME, organism-based; conditions: in vivo; outline: as §1
[17] = Selectivity index, ratio of CC50 for human […] cells to EC50 for Hepatitis B virus; assay type: toxicity; conditions: read-out: Ratio CC50/EC50
[18] = AUC (0 to infinity) in Sprague-Dawley rat at 5 mg/kg, po by LC-MS/MS analysis; assay type: ADME, organism-based; set-up: time infinity, route oral, dose 5 mg/kg; conditions: in vivo; outline: as §1
[19] = Half life in Sprague-Dawley rat at 5 mg/kg, iv by LC-MS/MS analysis; assay type: ADME, organism-based; conditions: in vivo; outline: as §1
[20] = AUClast in Sprague-Dawley rat at 5 mg/kg, iv by LC-MS/MS analysis; assay type: ADME, organism-based; set-up: route intravenous, time 0 - last, dose 5 mg/kg; conditions: in vivo; outline: as §1
[21] = Metabolic stability in rat liver microsomes assessed as half life at 1 uM incubated for 30 mins by LC-MS/MS analysis; assay type: ADME, Microsome; outline: as §3
[22] = Volume of distribution at steady state in Sprague-Dawley rat at 5 mg/kg, iv by LC-MS/MS analysis; assay type: ADME, organism-based; conditions: in vivo, read-out: Vdss; outline: as §1

Chain of Cytochrome P450 3A4 (P08684 whole entry): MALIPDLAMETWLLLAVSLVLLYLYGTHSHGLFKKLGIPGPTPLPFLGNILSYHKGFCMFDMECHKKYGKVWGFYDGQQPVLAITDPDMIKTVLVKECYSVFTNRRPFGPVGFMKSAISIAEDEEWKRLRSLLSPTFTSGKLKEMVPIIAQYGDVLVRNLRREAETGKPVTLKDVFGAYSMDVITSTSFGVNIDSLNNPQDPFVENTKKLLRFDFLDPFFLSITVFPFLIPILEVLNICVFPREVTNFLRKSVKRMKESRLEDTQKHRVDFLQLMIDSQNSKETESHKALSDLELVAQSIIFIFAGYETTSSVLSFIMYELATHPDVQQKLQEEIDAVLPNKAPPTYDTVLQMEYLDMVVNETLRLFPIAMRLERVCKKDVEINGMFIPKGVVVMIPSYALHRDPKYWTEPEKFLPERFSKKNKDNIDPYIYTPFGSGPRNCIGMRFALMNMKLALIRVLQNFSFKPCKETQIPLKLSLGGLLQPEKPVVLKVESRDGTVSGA
Chain of Cytochrome P450 2C9 (P11712 whole entry): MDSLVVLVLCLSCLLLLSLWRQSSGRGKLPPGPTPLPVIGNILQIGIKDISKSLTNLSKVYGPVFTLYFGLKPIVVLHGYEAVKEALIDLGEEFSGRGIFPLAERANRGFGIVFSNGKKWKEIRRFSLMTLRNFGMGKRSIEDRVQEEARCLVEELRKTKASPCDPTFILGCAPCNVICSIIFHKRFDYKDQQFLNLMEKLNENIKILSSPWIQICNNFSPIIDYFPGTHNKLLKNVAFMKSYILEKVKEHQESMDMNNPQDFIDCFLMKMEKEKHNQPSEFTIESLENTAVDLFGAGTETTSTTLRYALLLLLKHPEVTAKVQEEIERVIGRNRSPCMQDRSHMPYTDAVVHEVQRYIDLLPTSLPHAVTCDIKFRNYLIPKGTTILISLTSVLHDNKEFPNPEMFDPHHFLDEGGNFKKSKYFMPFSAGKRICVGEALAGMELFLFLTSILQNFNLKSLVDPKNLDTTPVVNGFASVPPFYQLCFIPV
Chain of Cytochrome P450 2D6 (P10635 whole entry): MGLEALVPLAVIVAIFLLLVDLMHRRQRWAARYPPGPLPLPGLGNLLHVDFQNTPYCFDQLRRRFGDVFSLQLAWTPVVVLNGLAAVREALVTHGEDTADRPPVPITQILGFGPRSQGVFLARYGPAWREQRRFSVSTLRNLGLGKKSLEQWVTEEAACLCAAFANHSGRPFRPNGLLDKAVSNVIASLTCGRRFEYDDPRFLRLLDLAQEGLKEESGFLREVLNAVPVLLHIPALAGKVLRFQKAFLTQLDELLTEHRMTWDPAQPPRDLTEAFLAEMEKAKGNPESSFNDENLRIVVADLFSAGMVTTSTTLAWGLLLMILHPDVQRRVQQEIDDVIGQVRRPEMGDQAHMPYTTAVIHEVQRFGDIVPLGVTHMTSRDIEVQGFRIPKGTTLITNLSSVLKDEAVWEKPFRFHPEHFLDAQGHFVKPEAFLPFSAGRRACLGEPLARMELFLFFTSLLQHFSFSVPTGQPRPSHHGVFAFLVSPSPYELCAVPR
Chain of Voltage-gated inwardly rectifying potassium channel KCNH2 (Q12809 whole entry): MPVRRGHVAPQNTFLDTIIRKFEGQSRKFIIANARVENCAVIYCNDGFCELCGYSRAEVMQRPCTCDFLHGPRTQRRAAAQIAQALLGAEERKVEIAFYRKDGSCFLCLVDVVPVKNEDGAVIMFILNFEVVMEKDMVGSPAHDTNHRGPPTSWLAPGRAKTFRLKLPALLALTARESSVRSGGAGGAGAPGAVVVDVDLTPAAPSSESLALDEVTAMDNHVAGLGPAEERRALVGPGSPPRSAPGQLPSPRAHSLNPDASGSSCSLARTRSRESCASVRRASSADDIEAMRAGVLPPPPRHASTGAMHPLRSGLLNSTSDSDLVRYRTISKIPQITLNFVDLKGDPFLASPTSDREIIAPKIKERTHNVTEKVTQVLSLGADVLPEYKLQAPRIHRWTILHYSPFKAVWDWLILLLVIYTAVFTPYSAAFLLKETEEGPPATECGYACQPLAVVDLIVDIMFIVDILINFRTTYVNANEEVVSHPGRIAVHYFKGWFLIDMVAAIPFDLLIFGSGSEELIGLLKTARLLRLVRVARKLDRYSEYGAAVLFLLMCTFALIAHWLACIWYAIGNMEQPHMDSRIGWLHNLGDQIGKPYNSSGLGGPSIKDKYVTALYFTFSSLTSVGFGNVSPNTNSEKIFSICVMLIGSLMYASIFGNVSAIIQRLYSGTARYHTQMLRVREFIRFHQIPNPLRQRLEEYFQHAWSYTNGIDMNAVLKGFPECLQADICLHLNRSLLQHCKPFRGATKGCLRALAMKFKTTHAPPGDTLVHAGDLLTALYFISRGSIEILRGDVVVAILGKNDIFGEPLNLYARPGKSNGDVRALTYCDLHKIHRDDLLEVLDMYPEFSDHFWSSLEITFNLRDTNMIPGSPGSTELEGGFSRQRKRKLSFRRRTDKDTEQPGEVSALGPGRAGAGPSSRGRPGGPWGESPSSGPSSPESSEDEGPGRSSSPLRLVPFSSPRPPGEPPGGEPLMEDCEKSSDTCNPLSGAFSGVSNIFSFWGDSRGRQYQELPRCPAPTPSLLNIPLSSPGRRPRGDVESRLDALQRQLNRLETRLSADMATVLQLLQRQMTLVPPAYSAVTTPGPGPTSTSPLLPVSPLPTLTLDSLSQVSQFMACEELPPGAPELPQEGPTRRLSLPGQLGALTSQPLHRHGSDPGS
Chain of Cytochrome P450 2C19 (P33261 whole entry): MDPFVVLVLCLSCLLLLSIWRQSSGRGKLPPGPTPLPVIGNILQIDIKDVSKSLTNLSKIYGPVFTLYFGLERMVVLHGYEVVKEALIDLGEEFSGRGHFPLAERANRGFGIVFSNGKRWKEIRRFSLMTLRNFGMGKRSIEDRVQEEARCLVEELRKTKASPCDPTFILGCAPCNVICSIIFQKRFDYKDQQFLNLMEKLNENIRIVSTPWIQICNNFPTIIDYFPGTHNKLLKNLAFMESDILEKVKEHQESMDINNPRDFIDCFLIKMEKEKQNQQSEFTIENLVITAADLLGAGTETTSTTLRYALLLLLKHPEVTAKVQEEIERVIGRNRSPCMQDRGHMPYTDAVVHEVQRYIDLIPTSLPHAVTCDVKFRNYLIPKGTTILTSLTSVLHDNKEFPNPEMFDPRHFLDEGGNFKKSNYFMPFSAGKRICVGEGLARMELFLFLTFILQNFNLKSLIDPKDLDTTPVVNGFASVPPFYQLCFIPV

SMILES: Nc1cc(F)c(S(=O)(=O)N2CCC(O)CC2)cc1C(=O)Nc1ccc(F)c(C(F)F)c1
half-life [2]: 5.16 h | Tmax [3]: 1.33 h | IC50 [4]: > 10 µM | Cmax [5]: 280 ng/mL | remaining at 4 h, 5 µM [6]: 100% | half-life at 1 µM [7]: 0.51 h | bioavailability [8]: 49.9% | IC50 (Cytochrome P450 2C19): 19 µM | AUC(0-inf) [9]: 2330 ng·h/mL | remaining at 0.5 h, 1 µM [10]: 54.1% | remaining at 0.5 h, 1 µM [11]: 40.5% | IC50 (Cytochrome P450 2C9): 25.2 µM | IC50 (Cytochrome P450 3A4): 20.8 µM | IC50 (Cytochrome P450 1A2): 45.5 µM | IC50 (Cytochrome P450 2D6): 26.7 µM | remaining at 4 h, 5 µM [12]: 99.6% | fraction unbound at 4 h, 5 µM [13]: 0.108 | fraction unbound at 4 h, 5 µM [14]: 0.029 | AUC(0-t) [15]: 1150 ng·h/mL | CC50 at 120 h [1]: 47.5 µM | clearance [16]: 36 mL/min/kg | EC50 (Hepatitis B virus): 0.29 µM | selectivity ratio [17]: 164 | AUC(0-inf) [18]: 1230 ng·h/mL | half-life [19]: 2.55 h | AUC(0-t) [20]: 2310 ng·h/mL | half-life at 1 µM [21]: 0.488 h | Vd [22]: 3.59 L/kg

SMILES: Nc1cc(F)c(S(=O)(=O)N2CCC(O)CC2)cc1C(=O)Nc1ccc(Cl)c(F)c1
CC50 at 120 h [1]: 20.3 µM | EC50 (Hepatitis B virus): 2.18 µM | selectivity ratio [17]: 9.3

SMILES: Nc1cc(F)c(S(=O)(=O)N2CCC(O)CC2)cc1C(=O)Nc1ccc(F)cc1
CC50 at 120 h [1]: 45.8 µM | EC50 (Hepatitis B virus): 0.57 µM | selectivity ratio [17]: 80.4

SMILES: Nc1cc(F)c(S(=O)(=O)N2CCC(O)CC2)cc1C(=O)Nc1ccc(Cl)c(Cl)c1
CC50 at 120 h [1]: 20.4 µM | EC50 (Hepatitis B virus): 2.07 µM | selectivity ratio [17]: 9.9

SMILES: Nc1cc(F)c(S(=O)(=O)N2CCC(O)CC2)cc1C(=O)Nc1ccc(Cl)c(C(F)(F)F)c1
CC50 at 120 h [1]: 17.8 µM | EC50 (Hepatitis B virus): > 3.3 µM

Further lines, with some results ahead:

EC50 (Hepatitis B virus): > 3.3 µM
SMILES: Nc1cc(F)c(S(=O)(=O)N2CCC(O)CC2)cc1C(=O)Nc1ccc(C(F)(F)F)c(F)c1
CC50 at 120 h [1]: 5.9 µM

EC50 (Hepatitis B virus): 0.83 µM
SMILES: Nc1cc(F)c(S(=O)(=O)N2CCC(O)CC2)cc1C(=O)Nc1ccc(F)c(Cl)c1
CC50 at 120 h [1]: 18.5 µM | selectivity ratio [17]: 22.3

EC50 (Hepatitis B virus): 0.27 µM
SMILES: Nc1cc(F)c(S(=O)(=O)N2CCC(O)CC2)cc1C(=O)Nc1cc(F)c(F)c(F)c1
CC50 at 120 h [1]: 19.7 µM | selectivity ratio [17]: 73
